Laboratory results from BindingDB's records for doi:10.1021/jm801330n (University of Siena, 2009).

Molecular target: Reverse transcriptase (Human immunodeficiency virus 1, UniProt Q9WKE8)
Experiment: Binding affinity to HIV1 reverse transcriptase treated for 3 mins by surface plasmon resonance
Method in brief: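 Kinetic titration SPR at 25 °C against an RT surface, with an untreated dextran surface as reference. Running buffer: 10 mM Hepes, 150 mM NaCl, 3.4 mM EDTA, 0,01% P20, 4% DMSO, pH 7.5. Five sequential 3-min injections at 50 µL·min^-1 (0.075–1.2 µM, 2-fold steps), each followed by 2-min dissociation, and a final 20-min dissociation. Data were double-referenced.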

## COc1ccc([C@@H]2C[C@H]2CSc2nc([C@H](C)c3c(F)cccc3F)c(C)c(=O)[nH]2)cc1
  koff: 2.1e-05 s⁻¹
